Test results: ChEMBL document CHEMBL1148835, “Weak base dispiro-1,2,4-trioxolanes: potent antimalarial ozonides” (Bioorg Med Chem Lett, 2007)
Converted amounts (≈) assume the structure as drawn.

How the values were obtained:
Plasmodium berghei = assay: Antimalarial activity as reduced parasitaemia against Plasmodium berghei infected MORO mice (Mus musculus) at 10 mg/kg peroral dose; assay type: functional; design: scale not given: the % may be the effect or the level left; settings: route oral
In short: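 Groups of three P. berghei-infected MORO mice were given a single oral 10 mg/kg dose on day 1 post-infection. Read-out was percent reduction in parasitemia on day 3 post-infection.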

Plasmodium falciparum [1] = assay: Antimalarial activity against chloroquine-sensitive Plasmodium falciparum NF54; assay type: functional, organism-based
In short: (§1)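 In vitro growth assay using asexual P. falciparum cultures, K1 for line 1 and NF54 for line 2. Each value is the mean of 2–3 determinations. Individual measurements differed by less than 50%.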

Plasmodium falciparum [2] = assay: Antimalarial activity against chloroquine-resistant Plasmodium falciparum K1; assay type: functional, organism-based; in short: as §1
[3] = Half life in Sprague-Dawley rat at 25 mg/kg, iv and 50 mg/kg, po; assay type: ADME, organism-based; settings: in vivo
In short: (§2)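 Rats were dosed 25 mg/kg IV via a jugular cannula in aqueous citrate buffer, pH 3. Separately, 50 mg/kg was given by oral gavage as a suspension in 0.5% w/v aqueous HPMC. Carotid-cannula serial blood samples were centrifuged immediately and the plasma stored at -80 °C. Plasma was assayed by LC/MS against a calibration curve prepared in plasma. Values are the average of 2–3 determinations.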

[4] = Plasma clearance in Sprague-Dawley rat at 25 mg/kg, iv and 50 mg/kg, po; assay type: ADME, organism-based; in short: as §2
[5] = Bioavailability in Sprague-Dawley rat at 25 mg/kg, po; assay type: ADME, organism-based; settings: in vivo
Rattus norvegicus = species: Rattus norvegicus; assay: Neurotoxicity in rat; assay type: toxicity, organism-based; settings: in vivo
In short: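 Five-day toxicity study in male rats with daily oral administration, including observation for signs of neurotoxicity.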

[6] = Biodistribution in Sprague-Dawley rat at 25 mg/kg, iv and 50 mg/kg, po; assay type: ADME, organism-based; settings: in vivo; in short: as §2
[7] = target: Voltage-gated inwardly rectifying potassium channel KCNH2 (Homo sapiens, UniProt Q12809); assay: Inhibition of hERG by patch clamp assay; assay type: toxicity
[8] = Biodistribution in Sprague-Dawley rat at 4 mg/kg, iv and 10 mg/kg, po; assay type: ADME, organism-based; settings: in vivo
In short: (§3)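 Rats were dosed 4 mg/kg IV via a jugular cannula fitted the day before, in 40% v/v propylene glycol, 10% v/v ethanol and water. Separately, 10 mg/kg was given by oral gavage as a suspension in 0.5% w/v aqueous HPMC. Serial blood was drawn via a carotid cannula and the plasma stored at -80 °C. Plasma was quantified by LC/MS against a calibration curve prepared in plasma. Values are the average of 2–3 determinations.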

[9] = Half life in Sprague-Dawley rat at 4 mg/kg, iv and 10 mg/kg, po; assay type: ADME, organism-based; settings: in vivo; in short: as §3
[10] = Plasma clearance in Sprague-Dawley rat at 4 mg/kg, iv and 10 mg/kg, po; assay type: ADME, organism-based; in short: as §3
[11] = Bioavailability in Sprague-Dawley rat at 10 mg/kg, po; assay type: ADME, organism-based; settings: in vivo; in short: as §3
[12] = Biodistribution in Sprague-Dawley rat at 10 mg/kg, iv and 50 mg/kg, po; assay type: ADME, organism-based; settings: in vivo
In short: (§4)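 Rats were dosed 10 mg/kg IV via a jugular cannula in 10% v/v propylene glycol, 10% v/v ethanol and water. Separately, 50 mg/kg was given by oral gavage as a suspension in 0.5% w/v aqueous HPMC. Serial blood was drawn via a carotid cannula and the plasma stored at -80 °C. LC/MS quantification used a calibration curve prepared in plasma. Values are the average of 2–3 determinations.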

[13] = Half life in Sprague-Dawley rat at 10 mg/kg, iv and 50 mg/kg, po; assay type: ADME, organism-based; settings: in vivo; in short: as §4
[14] = Plasma clearance in Sprague-Dawley rat at 10 mg/kg, iv and 50 mg/kg, po; assay type: ADME, organism-based; in short: as §4

Voltage-gated inwardly rectifying potassium channel KCNH2, sequence (Q12809 whole entry): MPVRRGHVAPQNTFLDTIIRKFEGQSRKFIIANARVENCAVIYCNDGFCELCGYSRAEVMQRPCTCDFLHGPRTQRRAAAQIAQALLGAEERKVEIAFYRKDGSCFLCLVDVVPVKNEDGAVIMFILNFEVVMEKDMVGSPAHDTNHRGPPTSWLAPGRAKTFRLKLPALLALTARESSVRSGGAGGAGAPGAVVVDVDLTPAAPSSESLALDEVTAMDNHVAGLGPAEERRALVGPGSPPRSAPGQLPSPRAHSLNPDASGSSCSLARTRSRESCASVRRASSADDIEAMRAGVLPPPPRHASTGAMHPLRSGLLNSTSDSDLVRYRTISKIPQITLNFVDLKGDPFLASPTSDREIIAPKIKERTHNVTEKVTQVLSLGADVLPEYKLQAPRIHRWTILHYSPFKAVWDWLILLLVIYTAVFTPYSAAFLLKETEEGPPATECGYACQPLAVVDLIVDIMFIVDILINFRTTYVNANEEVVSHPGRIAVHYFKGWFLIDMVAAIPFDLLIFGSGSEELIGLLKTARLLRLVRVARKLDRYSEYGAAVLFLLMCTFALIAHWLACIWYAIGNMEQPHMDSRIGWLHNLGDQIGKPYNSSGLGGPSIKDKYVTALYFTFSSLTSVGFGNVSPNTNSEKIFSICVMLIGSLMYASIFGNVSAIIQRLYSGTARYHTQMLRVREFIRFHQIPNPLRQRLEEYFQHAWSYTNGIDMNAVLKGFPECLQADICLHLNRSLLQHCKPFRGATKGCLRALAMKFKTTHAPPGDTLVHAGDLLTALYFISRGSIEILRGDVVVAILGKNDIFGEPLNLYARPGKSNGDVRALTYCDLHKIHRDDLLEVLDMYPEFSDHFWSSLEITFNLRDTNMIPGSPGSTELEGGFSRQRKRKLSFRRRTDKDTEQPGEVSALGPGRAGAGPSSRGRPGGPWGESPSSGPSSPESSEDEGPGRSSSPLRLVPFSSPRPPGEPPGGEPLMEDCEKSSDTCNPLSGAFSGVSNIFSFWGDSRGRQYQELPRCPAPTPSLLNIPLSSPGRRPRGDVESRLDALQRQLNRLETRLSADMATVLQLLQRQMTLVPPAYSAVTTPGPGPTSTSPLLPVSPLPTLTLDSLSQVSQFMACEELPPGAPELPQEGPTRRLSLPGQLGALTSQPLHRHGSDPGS

| SMILES | Activity (Plasmodium berghei) [%] | IC50 (Plasmodium falciparum [1]) [ng/mL] | IC50 (Plasmodium falciparum [2]) [ng/mL] | also measured |
| --- | --- | --- | --- | --- |
| Cc1ccc(S(=O)(=O)O)cc1.N[C@H]1CC[C@]2(CC1)OO[C@]1(O2)C2CC3CC(C2)CC1C3 | 98 | 0.31 |  |  |
| OCC[C@H]1CC[C@]2(CC1)OO[C@]1(O2)C2CC3CC(C2)CC1C3 | 89 | 0.75 (≈ 2.43 nM) | 0.3 (≈ 0.973 nM) |  |
| c1cnn(C[C@H]2CC[C@]3(CC2)OO[C@]2(O3)C3CC4CC(C3)CC2C4)c1 | 78 | 1.2 (≈ 3.48 nM) | 1 (≈ 2.9 nM) |  |
| c1c[nH]c(C[C@H]2CC[C@]3(CC2)OO[C@]2(O3)C3CC4CC(C3)CC2C4)n1 | 71 |  |  |  |
| C1C2CC3CC1CC(C2)[C@]31OO[C@@]2(CC[C@H](Cc3nnn[nH]3)CC2)O1 | 40 | 55 (≈ 159 nM) | 46 (≈ 133 nM) |  |
| NC(=O)c1cn(C[C@H]2CC[C@]3(CC2)OO[C@]2(O3)C3CC4CC(C3)CC2C4)cn1 | 99.76 |  |  |  |
| c1cn(CC[C@H]2CC[C@]3(CC2)OO[C@]2(O3)C3CC4CC(C3)CC2C4)cn1 |  | 0.4 (≈ 1.12 nM) | 0.44 (≈ 1.23 nM) |  |
| NC(=O)CNC[C@H]1CC[C@]2(CC1)OO[C@]1(O2)C2CC3CC(C2)CC1C3 |  | 0.59 (≈ 1.68 nM) | 0.3 (≈ 0.856 nM) | half-life [3]: 1.57 h; clearance [4]: 102 mL/min/kg; bioavailability [5]: 58%; Activity (Rattus norvegicus): Non-toxic; Vd [6]: 13 L/kg; IC50 [7]: 2.7 µM |
| O=CN1CCN(C[C@H]2CC[C@]3(CC2)OO[C@]2(O3)C3CC4CC(C3)CC2C4)CC1 | 99.01 |  |  |  |
| NS(=O)(=O)c1ccc(N[C@H]2CC[C@]3(CC2)OO[C@]2(O3)C3CC4CC(C3)CC2C4)cc1 | 99.98 | 3 (≈ 6.9 nM) | 2.7 (≈ 6.21 nM) |  |
| CC(C)(C)C1CCC2(CC1)OOC1(CCC(CN)CC1)O2.CS(=O)(=O)O (stereo not drawn) | 0 | > 100 | > 100 |  |
| CS(=O)(=O)O.NC[C@H]1CC[C@]2(CC1)OOC1(O2)C2CC3CC(C2)CC1C3 (stereo partly drawn) |  |  | 0.39 | half-life [3]: 2.5 h; clearance [4]: 177 mL/min/kg; bioavailability [5]: 31%; Activity (Rattus norvegicus): Non-toxic; Vd [6]: 39 L/kg; IC50 [7]: 1.8 µM |
| C1C2CC3CC1CC(C2)C31OO[C@]2(CC[C@@H](CNC3CC3)CC2)O1.CS(=O)(=O)O (stereo partly drawn) |  | 0.45 | 0.56 |  |
| CS(=O)(=O)O.O=C(O)CNC[C@H]1CC[C@]2(CC1)OOC1(O2)C2CC3CC(C2)CC1C3 (stereo partly drawn) |  | 17 | 11 |  |
| CS(=O)(=O)O.NC(=O)CCNC[C@H]1CC[C@]2(CC1)OOC1(O2)C2CC3CC(C2)CC1C3 (stereo partly drawn) | 99.92 | 0.91 | 0.41 |  |
| CC(C)(N)CNC[C@H]1CC[C@]2(CC1)OOC1(O2)C2CC3CC(C2)CC1C3.CS(=O)(=O)O.CS(=O)(=O)O (stereo partly drawn) |  | 0.83 | 0.49 |  |
| CN(C)C[C@H]1CC[C@]2(CC1)OOC1(O2)C2CC3CC(C2)CC1C3.CS(=O)(=O)O (stereo partly drawn) |  | 0.75 | 0.35 |  |
| CS(=O)(=O)O.c1csc(NC[C@H]2CC[C@]3(CC2)OOC2(O3)C3CC4CC(C3)CC2C4)n1 (stereo partly drawn) |  | 2.2 | 2.3 |  |
| CS(=O)(=O)O.c1ncn(C[C@H]2CC[C@]3(CC2)OOC2(O3)C3CC4CC(C3)CC2C4)n1 (stereo partly drawn) |  | 1.7 | 0.9 |  |
| CS(=O)(=O)O.NOC[C@H]1CC[C@]2(CC1)OOC1(O2)C2CC3CC(C2)CC1C3 (stereo partly drawn) | 47 | 20 | 28 |  |
| NC(=O)CN(CC(N)=O)C[C@H]1CC[C@]2(CC1)OO[C@]1(O2)C2CC3CC(C2)CC1C3 | 86 | 2 (≈ 4.91 nM) | 1.7 (≈ 4.17 nM) |  |
| NC(=O)c1ccc(N[C@H]2CC[C@]3(CC2)OO[C@]2(O3)C3CC4CC(C3)CC2C4)cc1 | 99.98 | 1 (≈ 2.51 nM) | 1.1 (≈ 2.76 nM) |  |
| NC(=O)c1cncn1C[C@H]1CC[C@]2(CC1)OO[C@]1(O2)C2CC3CC(C2)CC1C3 | 99.77 |  |  |  |
| OC[C@H]1CC[C@]2(CC1)OO[C@]1(O2)C2CC3CC(C2)CC1C3 |  |  |  | Vd [8]: 5.3 L/kg; half-life [9]: 0.45 h; clearance [10]: 136 mL/min/kg |
| NS(=O)(=O)c1ccc(NC[C@H]2CC[C@]3(CC2)OO[C@]2(O3)C3CC4CC(C3)CC2C4)cc1 | 99.95 |  |  |  |
| O=C1CN(C[C@H]2CC[C@]3(CC2)OO[C@]2(O3)C3CC4CC(C3)CC2C4)CCN1 |  | 1.8 (≈ 4.78 nM) | 1.3 (≈ 3.45 nM) |  |
| CCOC(=O)NC[C@H]1CC[C@]2(CC1)OO[C@]1(O2)C2CC3CC(C2)CC1C3 |  | 0.56 (≈ 1.53 nM) |  |  |
| Cl.c1cn(C[C@H]2CC[C@]3(CC2)OO[C@]2(O3)C3CC4CC(C3)CC2C4)cn1 |  | 1.1 | 1.3 | bioavailability [11]: 36%; Activity (Rattus norvegicus): Non-toxic; Vd [12]: 4.1 L/kg; half-life [13]: 0.783 h; clearance [14]: 60.1 mL/min/kg |
| Cl.NCC[C@H]1CC[C@]2(CC1)OO[C@]1(O2)C2CC3CC(C2)CC1C3 |  | 0.48 | 0.15 |  |
